Compounds with a hit are over-represented: about 1.2% of the library has one in this group of screens.
FN deposition inh = inhibitors of fibronectin matrix deposition, primary screen, AH1F cells, Alexa488-fibronectin fluorescence, plate reader | AH1F fibroblasts, overnight | inhibition, % at 12.6 µM | 350,000 tested, 0.086% active | AID 743247, 2014;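 active means mean inhibition across replicates of 30% or more, regardless of how many single replicates reach that level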;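 further: positive control wells lacked labelled fibronectin entirely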
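Measured by – fluorescence 485/525 nm · System – AH1F fibroblast monolayer, labelled fibronectin deposition · Amount – 10000 cells per well · Buffer or medium – serum-reduced DMEM (2% serum) · Doses – single dose, pinned · Also added – fluorescent fibronectin at 24 nM final · Schedule – 1 h cell attachment, overnight exposure to compound and label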
ABHD5 PLIN5 PPI = ABHD5-PLIN5 interaction inhibitors, primary screen, cell lysate, split luciferase complementation, luminescence; Perilipin-5 (Homo sapiens) + 1-acylglycerol-3-phosphate O-acyltransferase ABHD5 (Homo …; Split G. princeps luciferase complementation, 4 h; inhibition, % at 4 µM; 360,000 tested, 0.78% active; AID 602281, 2012;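 active means inhibition above the mean inhibition across every tested compound plus 3 SD, cut at about 22% in these data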;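 further: 0% = DMSO only wells and the 100% control is not disclosed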
APOBEC3A inh = APOBEC3A ssDNA deaminase inhibitors, primary screen, selectivity assay for APOBEC3G inhibitor project, biochemical, FAM/TAMRA oligo cleavage fluorescence | DNA dC->dU-editing enzyme APOBEC-3A (Homo sapiens), P31941 | recombinant A3A, FAM/TAMRA ssDNA deamination fluorescence | inhibition, % at 20 µM | 330,000 tested, 0.41% active | AID 493011, 2011;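 active means at least 40% inhibition at 20 µM here, with at most 30% in a related deaminase screen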;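 further: plate controls were A3A with DMSO for no effect and wells lacking A3A enzyme for full effect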
Target sequence (P31941 whole entry, looked up): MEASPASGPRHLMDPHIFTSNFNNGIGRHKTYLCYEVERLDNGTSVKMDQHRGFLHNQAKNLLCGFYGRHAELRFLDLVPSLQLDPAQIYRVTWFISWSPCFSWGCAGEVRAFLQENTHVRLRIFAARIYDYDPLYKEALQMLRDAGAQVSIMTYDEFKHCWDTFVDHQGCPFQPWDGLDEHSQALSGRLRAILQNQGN
A3G deaminase = APOBEC3G DNA deaminase inhibitors, primary screen, biochemical, fluorescence, single-stranded DNA substrate, uHTS; recombinant A3G, ssDNA deamination FAM/TAMRA fluorescence; 330,000 tested, 0.28% active; DNA dC->dU-editing enzyme APOBEC-3G (Homo sapiens), Q9HC16; inhibition, % at 20 µM;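 active means inhibition of at least 40% at 20 µM, with no more than 30% in the related APOBEC3A deaminase screen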;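 further: plate controls were DMSO wells with A3G for no effect and wells lacking A3G enzyme for full effect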
ABHD5-PLIN5 conf = ABHD5-PLIN5 interaction inhibitors, confirmation, biochemical, luminescence; shares compounds with ABHD5 PLIN5 PPI; inhibition, % at 4 µM; 2,200 tested, 67% active; in the data active means inhibition above about 23%;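 further: 0% = DMSO vehicle wells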
HNF4 split-luc = HNF4 dimerization inhibitors, counter-screen for ABHD5-PLIN5 interaction inhibitor project, biochemical, split-luciferase complementation, luminescence; shares compounds with ABHD5 PLIN5 PPI; inhibition, % at 4 µM; 2,200 tested, 77% active; AID 651674, 2012;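 active means mean inhibition across replicate wells exceeding the computed hit threshold, cut at about 13% in these data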;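 further: light from luciferase halves that rejoin when HNF4 fusion proteins dimerize; 0% = DMSO only wells and the 100% control is not given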
* marks the source's active call; other numbers are inactive results.

`OC[C@@H]1Nc2ccc(C#Cc3ccc(F)cc3)cc2[C@H]2[C@@H]1CCN2Cc1nccs1` gave FN deposition inh -28.3.
For CC(=O)OC[C@]12CC[C@H]3[C@@](C)(CC[C@H]4C(C)(C)CCC[C@]34C)[C@@H]1C[C@H](C1=CC(=O)O[C@H]1OC(C)=O)O2 the results were APOBEC3A inh 1.8 and A3G deaminase -8.4.
Cn1cnc([N+](=O)[O-])c1S(=O)(=O)c1ccc(Cl)cc1 was read as FN deposition inh -8.3, ABHD5 PLIN5 PPI 48.9*, ABHD5-PLIN5 conf 74.8* and HNF4 split-luc 98.2*.
For CCC(=O)Nc1ccc(N2CCOCC2)c(S(=O)(=O)Nc2ccc(Cl)cc2)c1 the results were FN deposition inh -1.4, ABHD5 PLIN5 PPI -16.8, APOBEC3A inh 1.8 and A3G deaminase 37.1.
O=C(NNC(=S)NC(=O)c1ccccc1[N+](=O)[O-])c1ccccc1 was read as ABHD5 PLIN5 PPI -4.3, APOBEC3A inh -1.2 and A3G deaminase -5.7.
For N#C[C@@H]1[C@H](c2ccc(-c3cccc(F)c3)cc2)[C@H](CO)N1S(=O)(=O)c1cccc(F)c1 the results were FN deposition inh 3.6.
COc1ccc(OCC(O)CN2CCC(CN3C(=O)c4cccc5cccc(c45)C3=O)CC2)cc1 (configuration not stated) was read as FN deposition inh -4.0, ABHD5 PLIN5 PPI 24.6*, APOBEC3A inh 10.2, A3G deaminase 4.6, ABHD5-PLIN5 conf 6.4 and HNF4 split-luc 2.8.
`Cc1ccc(S(=O)(=O)Nc2ccc3c(c2)C(=O)N([C@@H](C)CO)C[C@@H](C)[C@@H](CN(C)C(=O)c2ccncc2)OCCCC[C@H](C)O3)cc1` gave FN deposition inh 5.9.
`CC(C)(C)NC(=O)C(C1CC1)n1c(=O)c(-c2cc3ccccc3[nH]2)nc2ccccc21` (configuration not stated) gave FN deposition inh 7.0 and ABHD5 PLIN5 PPI -13.4.
`c1ccc(-c2nnnn2-c2ccccc2)cc1` gave FN deposition inh 1.2, ABHD5 PLIN5 PPI -3.4, APOBEC3A inh -6.9 and A3G deaminase -7.3.
C[C@H](CO)N1C[C@H](C)[C@H](CN(C)C)Oc2ncc(C#Cc3ccccc3)cc2C1=O was read as FN deposition inh 0.0.
COc1ccc(C[C@H]2CCn3cc(nn3)COC[C@H](CC(C)C)NC2=O)cc1 was read as FN deposition inh -17.6.
Screening Cc1cccc2c1NC(=O)/C2=C\C(=O)c1cccs1 returned FN deposition inh -0.7, ABHD5 PLIN5 PPI 52.6*, APOBEC3A inh -0.5, A3G deaminase -2.5, ABHD5-PLIN5 conf 78.1* and HNF4 split-luc 85.2*.
N#C/C(=C\c1ccccc1OCc1ccc(C(=O)O)cc1)C(=O)Nc1ccc(O)cc1 was read as FN deposition inh -1.5, ABHD5 PLIN5 PPI 46.3*, APOBEC3A inh -1.5, A3G deaminase -1.7, ABHD5-PLIN5 conf 57.7* and HNF4 split-luc 56.2*.
Screening O=C(N/N=C/C(Br)=C/c1ccccc1)C1CC1 returned FN deposition inh 0.4, ABHD5 PLIN5 PPI 12.2, APOBEC3A inh 0.2 and A3G deaminase -3.4.
Screening COc1cc(C(C[N+](=O)[O-])c2c(N)n(C)c(=O)n(C)c2=O)ccc1O (configuration not stated) returned FN deposition inh -0.2, ABHD5 PLIN5 PPI 44.8*, APOBEC3A inh -0.7, A3G deaminase -7.0, ABHD5-PLIN5 conf 36.9* and HNF4 split-luc 55.2*.
`O=C1Nc2ccc(Br)cc2/C1=C/C1CC=CCC1` (configuration not stated) gave FN deposition inh 0.7, ABHD5 PLIN5 PPI 25.2*, APOBEC3A inh -4.3, A3G deaminase -12.1, ABHD5-PLIN5 conf 52.7* and HNF4 split-luc 38.1*.
`O=C(N/N=C/C=C/c1ccco1)/C(=C/c1ccccc1)NC(=O)c1ccccc1` gave FN deposition inh -11.5, ABHD5 PLIN5 PPI 33.3*, APOBEC3A inh 8.1, A3G deaminase 6.8, ABHD5-PLIN5 conf 52.1* and HNF4 split-luc 48.5*.
Screening COc1ccc(C=C(C(C)=O)C(=O)c2ccccc2)cc1 returned FN deposition inh -3.3, ABHD5 PLIN5 PPI 39.8*, ABHD5-PLIN5 conf 51.6* and HNF4 split-luc 42.8*.
